Measurements taken from ChEMBL document CHEMBL5705890, “Antitumor activity of an allosteric inhibitor of centromere-associated protein-E” (Proc Natl Acad Sci U S A, 2010).

Legend:
[1] = target: Centromere-associated protein E (Homo sapiens, UniProt Q02224, I182L/K184T/T183A); test: Binding affinity to human CENP-E I182L/T183A/K184T mutant assessed as inhibition constant
[2] = target: Centromere-associated protein E (Homo sapiens, UniProt Q02224); test: Inhibition of microtubule-stimulated ATPase activity of C-terminal 6-his-tagged CENP-E (2 to 340 residues)(unknown origin) expressed in Escherichia coli BL21(DE3) in presence of ATP
Summary of the method: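 Steady-state ATPase of CENP-E motor domain, residues 2–340 with C-terminal 6-His tag, expressed in E. coli BL21(DE3). Run at 1 nM enzyme, 500 μM ATP and 5 μM paclitaxel-stabilized microtubules in PEM25 (25 mM PIPES-K pH 6.8, 2 mM MgCl2, 1 mM EGTA) plus 10 μM paclitaxel. IC50 taken from concentration-response curves.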

A204 [3] = test: Anticancer activity against human A204 cells assessed as cell growth inhibition measured after 72 hrs by DAPI staining based analysis; type: functional
Summary of the method: (§1)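 Cells were seeded and, after 24 h, DNA content was read as T0. Cells were then exposed to varying drug concentrations for a further 72 h (T72). Fixed cells were DAPI-stained and DNA content measured by automated imaging. T72 values were normalized to T0. GI50 is the concentration giving 50% growth inhibition between T0 and Ymax, obtained by curve fitting.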

[4] = Anticancer activity against human BC-2 cells assessed as cell growth inhibition measured after 72 hrs by DAPI staining based analysis; type: functional; summary of the method: as §1
C-33-A = test: Anticancer activity against human C-33-A cells assessed as cell growth inhibition measured after 72 hrs by DAPI staining based analysis; type: functional
Summary of the method: (§2)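 Cells were seeded, and DNA content at 24 h after seeding (T0) was read by imaging of fixed, DAPI-stained cells. Cells were then exposed to a range of drug concentrations for a further 72 h (T72) and DNA content was read again. T72 values were normalized to T0, and GI50 was taken from curve fits as the concentration giving 50% growth inhibition relative to T0 and Ymax.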

CAKI-2 [5] = test: Anticancer activity against human CAKI-2 cells assessed as cell growth inhibition measured after 72 hrs by DAPI staining based analysis; type: functional; summary of the method: as §2
COLO 201 = test: Anticancer activity against human COLO201 cells assessed as cell growth inhibition measured after 72 hrs by DAPI staining based analysis; type: functional
Summary of the method: (§3)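 Cells seeded, DAPI-stained DNA content of fixed cells read by imaging 24 h after seeding (T0), and again after a further 72 h exposure to a range of drug concentrations (T72). T72 values were normalized to T0. Curve fits gave the concentration producing 50% growth inhibition relative to T0 and Ymax (GI50).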

GCT = test: Anticancer activity against human GCT cells assessed as cell growth inhibition measured after 72 hrs by DAPI staining based analysis; type: functional; summary of the method: as §3
HCT-116 = test: Anticancer activity against human HCT-116 cells assessed as cell growth inhibition measured after 72 hrs by DAPI staining based analysis; type: functional
HEC-1B cell line [6] = test: Anticancer activity against human HEC-1B cells assessed as cell growth inhibition measured after 72 hrs by DAPI staining based analysis; type: functional
HT-1080 = test: Anticancer activity against human HT-1080 cells assessed as cell growth inhibition measured after 72 hrs by DAPI staining based analysis; type: functional
[7] = Anticancer activity against human KHOS-240S cells assessed as cell growth inhibition measured after 72 hrs by DAPI staining based analysis; type: functional
NCI-H630 = test: Anticancer activity against human NCI-H630 cells assessed as cell growth inhibition measured after 72 hrs by DAPI staining based analysis; type: functional
OV-90 = test: Anticancer activity against human OV-90 cells assessed as cell growth inhibition measured after 72 hrs by DAPI staining based analysis; type: functional
[8] = Anticancer activity against human UM-SCC-12 cells assessed as cell growth inhibition measured after 72 hrs by DAPI staining based analysis; type: functional
SF-295 = test: Anticancer activity against human SF-295 cells assessed as cell growth inhibition measured after 72 hrs by DAPI staining based analysis; type: functional
SH-4 = test: Anticancer activity against human SH-4 cells assessed as cell growth inhibition measured after 72 hrs by DAPI staining based analysis; type: functional
SW837 = test: Anticancer activity against human SW837 cells assessed as cell growth inhibition measured after 72 hrs by DAPI staining based analysis; type: functional
T-24 = test: Anticancer activity against human T24 cells assessed as cell growth inhibition measured after 72 hrs by DAPI staining based analysis; type: functional
A204 [9] = test: Anticancer activity against human A204 cells assessed as cell doubling measured for 72 hrs by DAPI staining based analysis; type: functional
A-427 = test: Anticancer activity against human A-427 cells assessed as cell doubling measured for 72 hrs by DAPI staining based analysis; type: functional
A-431 = test: Anticancer activity against human A-431 cells assessed as cell doubling measured for 72 hrs by DAPI staining based analysis; type: functional
CAKI-2 [10] = test: Anticancer activity against human CAKI-2 cells assessed as cell doubling measured for 72 hrs by DAPI staining based analysis; type: functional
HCC 2998 = test: Anticancer activity against human HCC 2998 cells assessed as cell doubling measured for 72 hrs by DAPI staining based analysis; type: functional
HEC-1B cell line [11] = test: Anticancer activity against human HEC-1B cells assessed as cell doubling measured for 72 hrs by DAPI staining based analysis; type: functional
Hep 3B2 = test: Anticancer activity against human Hep3B cells assessed as cell doubling measured for 72 hrs by DAPI staining based analysis; type: functional
HN5 = test: Anticancer activity against human HN5 cells assessed as cell doubling measured for 72 hrs by DAPI staining based analysis; type: functional
HuP-T4 = test: Anticancer activity against human HuP-T4 cells assessed as cell doubling measured for 72 hrs by DAPI staining based analysis; type: functional
HuT78 = test: Anticancer activity against human HuT78 cells assessed as cell doubling measured for 72 hrs by DAPI staining based analysis; type: functional
K562 = test: Anticancer activity against human K562 cells assessed as cell doubling measured for 72 hrs by DAPI staining based analysis; type: functional
MDA-MB-175-VII = test: Anticancer activity against human MDA-MB-175-VII cells assessed as cell doubling measured for 72 hrs by DAPI staining based analysis; type: functional
MDA-MB-231 [12] = test: Anticancer activity against human MDA-MB-231 cells assessed as cell doubling measured for 72 hrs by DAPI staining based analysis; type: functional
SF-268 = test: Anticancer activity against human SF-268 cells assessed as cell doubling measured for 72 hrs by DAPI staining based analysis; type: functional
[13] = Anticancer activity against human SKO-007 cells assessed as cell doubling measured for 72 hrs by DAPI staining based analysis; type: functional
ST486 = test: Anticancer activity against human ST486 cells assessed as cell doubling measured for 72 hrs by DAPI staining based analysis; type: functional
SW 954 = test: Anticancer activity against human SW 954 cells assessed as cell doubling measured for 72 hrs by DAPI staining based analysis; type: functional
MDA-MB-231 [14] = test: Antitumor activity against human MDA-MB-231 cells in xenograft model assessed as tumor growth delay at 125 mg/kg relative to control; type: functional

Sequence of Centromere-associated protein E (Homo sapiens, UniProt Q02224) (Q02224 whole entry, the tested form may be a part): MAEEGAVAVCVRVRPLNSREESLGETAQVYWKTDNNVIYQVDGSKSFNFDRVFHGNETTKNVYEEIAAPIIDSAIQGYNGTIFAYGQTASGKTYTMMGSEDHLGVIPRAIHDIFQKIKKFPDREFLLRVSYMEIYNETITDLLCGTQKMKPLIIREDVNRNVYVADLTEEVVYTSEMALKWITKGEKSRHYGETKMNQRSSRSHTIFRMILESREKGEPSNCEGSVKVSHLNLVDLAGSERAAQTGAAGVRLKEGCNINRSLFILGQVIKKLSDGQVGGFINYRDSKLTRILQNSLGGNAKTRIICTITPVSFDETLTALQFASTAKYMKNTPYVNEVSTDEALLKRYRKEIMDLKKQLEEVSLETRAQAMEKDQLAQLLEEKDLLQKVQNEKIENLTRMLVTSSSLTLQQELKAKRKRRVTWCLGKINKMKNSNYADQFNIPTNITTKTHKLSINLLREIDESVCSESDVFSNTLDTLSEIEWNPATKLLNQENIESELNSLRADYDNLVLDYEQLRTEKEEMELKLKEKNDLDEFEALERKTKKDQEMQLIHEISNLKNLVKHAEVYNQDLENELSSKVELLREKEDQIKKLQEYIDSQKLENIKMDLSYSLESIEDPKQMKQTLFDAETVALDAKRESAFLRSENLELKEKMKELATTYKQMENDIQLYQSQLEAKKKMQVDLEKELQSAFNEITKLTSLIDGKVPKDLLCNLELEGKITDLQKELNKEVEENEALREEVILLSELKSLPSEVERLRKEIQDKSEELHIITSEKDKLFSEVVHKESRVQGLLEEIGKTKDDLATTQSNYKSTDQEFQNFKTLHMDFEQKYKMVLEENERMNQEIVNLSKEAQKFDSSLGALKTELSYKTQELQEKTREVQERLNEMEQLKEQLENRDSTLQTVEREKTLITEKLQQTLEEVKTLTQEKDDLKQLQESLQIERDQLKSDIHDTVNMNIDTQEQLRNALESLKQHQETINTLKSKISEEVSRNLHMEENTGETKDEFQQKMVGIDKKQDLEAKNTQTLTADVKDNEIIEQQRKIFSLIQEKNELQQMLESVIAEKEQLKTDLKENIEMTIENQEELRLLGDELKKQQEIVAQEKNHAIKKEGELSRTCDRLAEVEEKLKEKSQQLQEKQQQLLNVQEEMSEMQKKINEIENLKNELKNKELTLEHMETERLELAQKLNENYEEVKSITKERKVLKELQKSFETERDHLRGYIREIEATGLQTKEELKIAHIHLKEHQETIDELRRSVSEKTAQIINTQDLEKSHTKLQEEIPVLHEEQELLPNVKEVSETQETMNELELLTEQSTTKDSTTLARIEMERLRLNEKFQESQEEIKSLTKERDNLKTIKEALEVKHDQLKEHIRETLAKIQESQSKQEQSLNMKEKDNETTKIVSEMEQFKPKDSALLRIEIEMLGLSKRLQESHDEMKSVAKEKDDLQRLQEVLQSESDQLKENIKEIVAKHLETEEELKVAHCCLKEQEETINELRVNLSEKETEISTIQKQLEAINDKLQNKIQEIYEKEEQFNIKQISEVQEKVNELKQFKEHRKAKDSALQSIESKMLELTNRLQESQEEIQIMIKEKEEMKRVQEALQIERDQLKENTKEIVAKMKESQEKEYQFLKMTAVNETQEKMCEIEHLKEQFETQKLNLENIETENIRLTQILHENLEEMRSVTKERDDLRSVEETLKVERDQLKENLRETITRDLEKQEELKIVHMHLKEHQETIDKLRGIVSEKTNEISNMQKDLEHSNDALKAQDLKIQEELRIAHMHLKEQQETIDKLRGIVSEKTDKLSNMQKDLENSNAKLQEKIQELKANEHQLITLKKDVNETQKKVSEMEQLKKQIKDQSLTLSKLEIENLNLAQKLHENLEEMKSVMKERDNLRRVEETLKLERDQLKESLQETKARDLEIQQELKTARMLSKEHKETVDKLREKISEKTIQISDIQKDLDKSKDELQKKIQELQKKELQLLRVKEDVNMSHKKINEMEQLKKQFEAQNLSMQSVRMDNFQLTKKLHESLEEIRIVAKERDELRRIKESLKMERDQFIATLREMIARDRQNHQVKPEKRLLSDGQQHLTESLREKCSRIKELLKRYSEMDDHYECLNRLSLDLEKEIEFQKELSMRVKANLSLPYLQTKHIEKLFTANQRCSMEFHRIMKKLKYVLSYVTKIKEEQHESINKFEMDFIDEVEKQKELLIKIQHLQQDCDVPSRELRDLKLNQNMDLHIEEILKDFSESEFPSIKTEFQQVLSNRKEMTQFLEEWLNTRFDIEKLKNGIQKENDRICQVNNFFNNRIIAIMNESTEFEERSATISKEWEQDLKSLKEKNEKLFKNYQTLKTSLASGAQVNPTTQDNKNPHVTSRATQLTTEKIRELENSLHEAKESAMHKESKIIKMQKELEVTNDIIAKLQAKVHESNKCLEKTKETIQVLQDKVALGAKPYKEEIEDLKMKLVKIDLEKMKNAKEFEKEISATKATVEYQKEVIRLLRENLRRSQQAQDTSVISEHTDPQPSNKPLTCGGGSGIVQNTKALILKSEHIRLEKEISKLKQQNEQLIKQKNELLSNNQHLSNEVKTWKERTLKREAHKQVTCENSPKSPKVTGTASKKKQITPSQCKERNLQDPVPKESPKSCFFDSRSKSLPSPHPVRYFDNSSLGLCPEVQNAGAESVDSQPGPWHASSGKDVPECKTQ
Sequence of Centromere-associated protein E (Homo sapiens, UniProt Q02224, I182L/K184T/T183A) (Q02224 whole entry I182L/T183A/K184T, the tested form may be a part): as the sequence (Q02224 whole entry, the tested form may be a part) above, with I182L, T183A, K184T counted along it

Compound `CC(C)Oc1ccc(C(=O)N[C@H](CNC(=O)CN(C)C)Cc2ccc(-c3cn4cccc([C@H](C)O)c4n3)cc2)cc1Cl` [GSK-923295A] has a Ki [1] of 64 nM, an IC50 [2] of 2.3 nM and a GI50 (A204 [3]) of 18 nM. The GI50 [4] was 45 nM, the GI50 (C-33-A) was 47 nM and the GI50 (CAKI-2 [5]) was 25 nM. For the same compound, the GI50 (COLO 201) was 24 nM, the GI50 (GCT) was 23 nM and the GI50 (HCT-116) was 31 nM. For the same compound, the GI50 (HEC-1B cell line [6]) was 28 nM, the GI50 (HT-1080) was 24 nM and the GI50 [7] was 37 nM. The GI50 (NCI-H630) was 47 nM, the GI50 (OV-90) was 61 nM and the GI50 [8] was 33 nM. For the same compound, the GI50 (SF-295) was 35 nM, the GI50 (SH-4) was 44 nM and the GI50 (SW837) was 33 nM. It also gave a GI50 (T-24) of 45 nM, an Activity (A204 [9]) of 1.46 and an Activity (A-427) of 2.46. It also gave an Activity (A-431) of 2.95, an Activity (CAKI-2 [10]) of 1.63 and an Activity (HCC 2998) of 2.76. The Activity (HEC-1B cell line [11]) was 2.04, the Activity (Hep 3B2) was 2.37 and the Activity (HN5) was 3.38. The Activity (HuP-T4) was 1.09, the Activity (HuT78) was 2.89 and the Activity (K562) was 3.52. The Activity (MDA-MB-175-VII) was 1.15, the Activity (MDA-MB-231 [12]) was 2.32 and the Activity (SF-268) was 2.13. It also gave an Activity [13] of 1.01, an Activity (ST486) of 2.46 and an Activity (SW 954) of 1.62. For the same compound, the Activity (MDA-MB-231 [14]) was 99%.
